# Legend:
# Assay type in all cases: functional
# [1] = tested on: Corynebacterium amycolatum; experiment: Antibacterial activity against Corynebacterium amycolatum isolated from patient with diabetic foot infection after 48 hrs by broth microdilution method
# Procedure, shortened: (§1)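 Isolates were subcultured on Trypticase soy blood agar. Broth microdilution used cation-adjusted Mueller-Hinton broth with lysed horse blood, in-house trays of twofold drug dilutions stored at −70°C. Colonies from overnight growth gave a final inoculum of about 5 × 10^5 CFU/ml. Trays were read after 18 to 24 h at 37°C, up to 48 h for some strains.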
# [2] = tested on: Klebsiella pneumoniae; experiment: Antibacterial activity against Klebsiella pneumoniae isolated from patient with diabetic foot infection assessed as percent resistant isolates after 18 to 24 hrs by broth microdilution method
# Procedure, shortened: (§2)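 Aerobes subcultured on Trypticase soy blood agar, then broth microdilution in cation-adjusted Mueller-Hinton broth. Trays prepared in-house with twofold dilutions and stored at −70°C. Overnight colonies suspended to about 5 × 10^5 CFU/ml final. Read after 18 to 24 h at 37°C. QC strains included S. aureus ATCC 29213 and E. coli ATCC 25922.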
# [3] = tested on: Proteus mirabilis; experiment: Antibacterial activity against Proteus mirabilis isolated from patient with diabetic foot infection after 18 to 24 hrs by broth microdilution method
# Procedure, shortened: (§3)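 Isolates were subcultured on Trypticase soy blood agar and tested by broth microdilution in cation-adjusted Mueller-Hinton broth. In-house trays of twofold drug dilutions were stored at −70°C. Overnight colonies gave a final inoculum of about 5 × 10^5 CFU/ml. Plates were read after 18 to 24 h at 37°C.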
# [4] = tested on: Pseudomonas aeruginosa; experiment: Antibacterial activity against Pseudomonas aeruginosa isolated from patient with diabetic foot infection assessed as percent resistant isolates after 18 to 24 hrs by broth microdilution method; procedure, shortened: as §2
# [5] = tested on: Klebsiella aerogenes; experiment: Antibacterial activity against Enterobacter aerogenes isolated from patient with diabetic foot infection after 18 to 24 hrs by broth microdilution method; procedure, shortened: as §3
# [6] = tested on: Corynebacterium minutissimum; experiment: Antibacterial activity against Corynebacterium minutissimum isolated from patient with diabetic foot infection assessed as percent resistant isolates after 48 hrs by broth microdilution method
# Procedure, shortened: (§4)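 Isolates subcultured on Trypticase soy blood agar. Broth microdilution in cation-adjusted Mueller-Hinton broth with lysed horse blood, using in-house twofold dilution trays stored at −70°C. Inoculum from overnight colonies at about 5 × 10^5 CFU/ml final. Read after 18 to 24 h at 37°C, up to 48 h for some Corynebacterium strains.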
# [7] = tested on: Streptococcus pyogenes; experiment: Antibacterial activity against Streptococcus pyogenes isolated from patient with diabetic foot infection assessed as percent resistant isolates after 18 to 24 hrs by broth microdilution method
# Procedure, shortened: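 Isolates subcultured on Trypticase soy blood agar. MICs by broth microdilution in cation-adjusted Mueller-Hinton broth with lysed horse blood, in in-house trays of serial twofold drug dilutions stored at −70°C. Colonies from overnight growth were suspended to a final inoculum of about 5 × 10^5 CFU/ml. Read after 18–24 h at 37°C.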
# [8] = tested on: Corynebacterium aurimucosum; experiment: Antibacterial activity against Corynebacterium aurimucosum isolated from patient with diabetic foot infection assessed as percent resistant isolates after 48 hrs by broth microdilution method; procedure, shortened: as §4
# [9] = tested on: Staphylococcus aureus; experiment: Antibacterial activity against methicillin-sensitive Staphylococcus aureus isolated from patient with diabetic foot infection assessed as percent resistant isolates after 18 to 24 hrs by broth microdilution method
# Procedure, shortened: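 Isolates grown on Trypticase soy blood agar, then tested by broth microdilution in unsupplemented cation-adjusted Mueller-Hinton broth. In-house trays held serial twofold drug dilutions and were stored at −70°C. Overnight colonies were suspended to a final inoculum near 5 × 10^5 CFU/ml, and trays read after 18–24 h at 37°C. QC strains: S. aureus ATCC 29213, E. coli ATCC 25922.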
# [10] = tested on: Corynebacterium accolens; experiment: Antibacterial activity against Corynebacterium accolens isolated from patient with diabetic foot infection after 48 hrs by broth microdilution method; procedure, shortened: as §1
# [11] = tested on: Streptococcus dysgalactiae subsp. equisimilis; experiment: Antibacterial activity against Streptococcus dysgalactiae subsp. equisimilis isolated from patient with diabetic foot infection after 18 to 24 hrs by broth microdilution method
# Procedure, shortened: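 Streptococcal isolates were subcultured on Trypticase soy blood agar. Broth microdilution used cation-adjusted Mueller-Hinton broth with lysed horse blood, in in-house trays of serial twofold drug dilutions stored at −70°C. Overnight colonies were suspended to a final inoculum of approximately 5 × 10^5 CFU/ml. MIC was read after 18 to 24 h incubation at 37°C.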
# [12] = tested on: Proteus mirabilis; experiment: Antibacterial activity against Proteus mirabilis isolated from patient with diabetic foot infection assessed as percent resistant isolates after 18 to 24 hrs by broth microdilution method; procedure, shortened: as §2
# [13] = tested on: Escherichia coli; experiment: Antibacterial activity against Escherichia coli isolated from patient with diabetic foot infection assessed as percent resistant isolates after 18 to 24 hrs by broth microdilution method; procedure, shortened: as §2
# [14] = tested on: Corynebacterium minutissimum; experiment: Antibacterial activity against Corynebacterium minutissimum isolated from patient with diabetic foot infection after 48 hrs by broth microdilution method; procedure, shortened: as §1
# [15] = tested on: Providencia rettgeri; experiment: Antibacterial activity against Proteus rettgeri isolated from patient with diabetic foot infection after 18 to 24 hrs by broth microdilution method; procedure, shortened: as §3
# [16] = tested on: Corynebacterium jeikeium; experiment: Antibacterial activity against Corynebacterium jeikeium isolated from patient with diabetic foot infection after 48 hrs by broth microdilution method; procedure, shortened: as §1
# [17] = tested on: Pseudomonas aeruginosa; experiment: Antibacterial activity against Pseudomonas aeruginosa isolated from patient with diabetic foot infection after 18 to 24 hrs by broth microdilution method; procedure, shortened: as §3
# [18] = tested on: Corynebacterium urealyticum; experiment: Antibacterial activity against Corynebacterium urealyticum isolated from patient with diabetic foot infection assessed as percent resistant isolates after 48 hrs by broth microdilution method; procedure, shortened: as §4
# [19] = tested on: Corynebacterium striatum; experiment: Antibacterial activity against Corynebacterium striatum isolated from patient with diabetic foot infection after 48 hrs by broth microdilution method; procedure, shortened: as §1
# [20] = tested on: Corynebacterium xerosis; experiment: Antibacterial activity against Corynebacterium xerosis isolated from patient with diabetic foot infection assessed as percent resistant isolates after 48 hrs by broth microdilution method; procedure, shortened: as §4
# [21] = tested on: Staphylococcus lugdunensis; experiment: Antibacterial activity against Staphylococcus lugdunensis isolated from patient with diabetic foot infection assessed as percent resistant isolates after 18 to 24 hrs by broth microdilution method; procedure, shortened: as §2
# [22] = tested on: Streptococcus agalactiae; experiment: Antibacterial activity against Streptococcus agalactiae isolated from patient with diabetic foot infection assessed as percent resistant isolates after 18 to 24 hrs by broth microdilution method
# Procedure, shortened: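 Streptococci subcultured on Trypticase soy blood agar and tested by broth microdilution in cation-adjusted Mueller-Hinton broth with lysed horse blood. In-house twofold dilution trays stored at −70°C. About 5 × 10^5 CFU/ml final inoculum from overnight colonies. Read after 18 to 24 h at 37°C.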
# [23] = tested on: Staphylococcus haemolyticus; experiment: Antibacterial activity against Staphylococcus haemolyticus isolated from patient with diabetic foot infection assessed as percent resistant isolates after 18 to 24 hrs by broth microdilution method
# [24] = tested on: Klebsiella oxytoca; experiment: Antibacterial activity against Klebsiella oxytoca isolated from patient with diabetic foot infection after 18 to 24 hrs by broth microdilution method; procedure, shortened: as §3
# [25] = tested on: Escherichia coli; experiment: Antibacterial activity against Escherichia coli isolated from patient with diabetic foot infection after 18 to 24 hrs by broth microdilution method; procedure, shortened: as §3
smiles,measurement,setting,value
C[C@@H](O)[C@H]1C(=O)N2C(C(=O)O)=C(SCCNC=N)C[C@H]12 [IMIPENEM ANHYDROUS],MIC50,[1],0.25 µg/mL
same,MIC90,[1],32 µg/mL
same,Activity,[2],0%
same,MIC50,[3],0.5 µg/mL
same,MIC90,[3],4 µg/mL
same,Activity,[4],13%
same,MIC50,[5],1 µg/mL
same,MIC90,[5],2 µg/mL
same,Activity,[6],30%
same,Activity,[7],0%
same,Activity,[8],30%
same,Activity,[9],0%
same,MIC50,[10],0.03 µg/mL
same,MIC90,[10],0.125 µg/mL
same,MIC50,[11],≤ 0.015 µg/mL
same,MIC90,[11],≤ 0.015 µg/mL
same,Activity,[12],0%
same,Activity,[13],0%
same,MIC50,[14],0.25 µg/mL
same,MIC90,[14],32 µg/mL
same,MIC50,[15],0.5 µg/mL
same,MIC90,[15],4 µg/mL
same,MIC50,[16],0.25 µg/mL
same,MIC90,[16],32 µg/mL
same,MIC50,[17],2 µg/mL
same,MIC90,[17],8 µg/mL
same,Activity,[18],30%
same,MIC50,[19],0.03 µg/mL
same,MIC90,[19],0.125 µg/mL
same,Activity,[20],0%
same,Activity,[21],0%
same,Activity,[22],0%
same,Activity,[23],73%
same,MIC50,[24],0.25 µg/mL
same,MIC90,[24],1 µg/mL
same,MIC50,[25],0.125 µg/mL
same,MIC90,[25],0.25 µg/mL
